# Activity calls are given as the source filed them. No cut-off for these calls is given here.
# Assays:
# Mus musculus [1] = experiment: Teratogenic effect in SWV mouse assessed as live fetuses at 336 mg/kg, ip administered on morning of day 8 of gestation; assay type: toxicity, organism-based; design: dose 336 mg/kg, route intraperitoneal; conditions: in vivo
# Mus musculus [2] = experiment: Teratogenic effect in SWV mouse assessed as resorptions at 671 mg/kg, ip administered on morning of day 8 of gestation; assay type: toxicity, organism-based; design: dose 671 mg/kg, route intraperitoneal; conditions: in vivo
# Procedure, shortened: (§1)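 Inbred SWV mouse strain highly susceptible to VPA-induced neural tube defects. Each dam received a single ip injection on gestation day 8.5, dosed within 1.8-4.2 mmol/kg, against a control of 25% aqueous Cremophor EL. Groups were compared with the control, and with the matched VPA sodium-salt dose, by Fisher's exact test (p < 0.05).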
# Mus musculus [3] = organism: Mus musculus; experiment: Protective index, ratio of TD50 for CF1 albino mouse to ED50 for 44 mA-current-induced CF1 albino mouse seizure model; assay type: functional
# Procedure, shortened: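 Protective index is the mouse TD50 (minimal motor impairment) divided by the 6 Hz test ED50 at 32 or 44 mA. Male CF no. 1 mice were dosed ip in 0.5% methylcellulose, and values came from probit analysis.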
# Mus musculus [4] = experiment: Anticonvulsant activity in CF1 albino mouse assessed as protection against scMet-induced seizures at 50 mg/kg, ip; assay type: functional, organism-based; design: dose 50 mg/kg
# Procedure, shortened: (§2)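 Adult male CF no. 1 albino mice (18-25 g) dosed intraperitoneally with compound suspended in 0.5% methylcellulose (0.01 mL/g). Convulsant challenge given subcutaneously as a 0.85% pentylenetetrazol solution in 0.9% saline. Read-out is animals protected over animals tested, with neurotoxicity scored in parallel.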
# Mus musculus [5] = experiment: Anticonvulsant activity in CF1 albino mouse assessed as protection against maximal electroshock-induced seizures at 150 mg/kg, ip after 0.5 hrs; assay type: functional, organism-based; design: dose 150 mg/kg
# Procedure, shortened: (§3)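 Adult male CF no. 1 albino mice (18-25 g). Test compound suspended in 0.5% methylcellulose and given intraperitoneally at 0.01 mL/g body weight. Maximal electroshock challenge at the stated time. Read-out is the number of animals protected over the number tested; neurotoxicity is scored in parallel.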
# Rattus norvegicus [6] = experiment: Anticonvulsant activity in po dosed albino Sprague-Dawley rat assessed as protection against scMet-induced seizures; assay type: functional
# Procedure, shortened: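 Male Sprague-Dawley albino rats (100-150 g) were dosed orally in 0.5% methylcellulose and tested by MES or by sc pentylenetetrazol (2.82% in 0.9% saline). Doses were varied to give 3-4 points between 0% and 100% protection. ED50 and 95% confidence intervals came from probit analysis.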
# Mus musculus [7] = experiment: Anticonvulsant activity in CF1 albino mouse assessed as protection against scMet-induced seizures at 300 mg/kg, ip after 0.5 hrs; assay type: functional, organism-based; design: dose 300 mg/kg; procedure, shortened: as §2
# Rattus norvegicus [8] = experiment: Anticonvulsant activity in albino Sprague-Dawley rat assessed as protection against scMet-induced seizures at 50 mg/kg, po after 4 hrs; assay type: functional
# Procedure, shortened: (§4)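 Male Sprague-Dawley albino rats (100-150 g) were given the compound orally as a suspension in 0.5% methylcellulose. Seizures were induced by subcutaneous pentylenetetrazol, dissolved in 0.9% saline as a 2.82% solution. The read-out was animals protected over animals tested.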
# Mus musculus [9] = experiment: Teratogenic effect in SWV mouse assessed as number of dead fetuses at 502 mg/kg, ip administered on morning of day 8 of gestation; assay type: toxicity, organism-based; design: dose 502 mg/kg, route intraperitoneal; conditions: in vivo; procedure, shortened: as §1
# Mus musculus [10] = experiment: Teratogenic effect in SWV mouse assessed as number of litters at 336 mg/kg, ip administered on morning of day 8 of gestation; assay type: toxicity, organism-based; design: dose 336 mg/kg, route intraperitoneal; conditions: in vivo; procedure, shortened: as §1
# Mus musculus [11] = experiment: Anticonvulsant activity in ip dosed CF1 albino mouse assessed as protection against 44 mA-current-induced seizure by 6Hz psychomotor seizure test; assay type: functional
# Procedure, shortened: (§5)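 In the 6 Hz psychomotor seizure test, male CF no. 1 albino mice (18-25 g) received the compound ip in 0.5% methylcellulose. Stimulation was at 32 or 44 mA. Doses were varied to give 3-4 points between 0% and 100% protection, and ED50 with 95% confidence interval came from probit analysis.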
# Mus musculus [12] = experiment: Anticonvulsant activity in CF1 albino mouse assessed as protection against maximal electroshock-induced seizures at 300 mg/kg, ip after 4 hrs; assay type: functional, organism-based; design: dose 300 mg/kg; procedure, shortened: as §3
# Mus musculus [13] = experiment: Teratogenic effect in VPA-induced SWV mouse assessed as number of fetuses with neural tube deffects at 336 mg/kg, ip administered on morning of day 8 of gestation; assay type: toxicity, organism-based; design: dose 336 mg/kg, route intraperitoneal; conditions: in vivo; procedure, shortened: as §1
# Mus musculus [14] = experiment: Anticonvulsant activity in ip dosed CF1 albino mouse assessed as protection against 32 mA current-induced seizure by 6Hz psychomotor seizure test; assay type: functional; procedure, shortened: as §5
# Rattus norvegicus [15] = organism: Rattus norvegicus; experiment: Anticonvulsant activity in hippocampal kindled Sprague-Dawley rat model; assay type: functional; conditions: albino Sprague-Dawley, Hippocampus
# Rattus norvegicus [16] = experiment: Anticonvulsant activity in albino Sprague-Dawley rat assessed as protection against scMet-induced seizures at 50 mg/kg, po after 2 hrs; assay type: functional; procedure, shortened: as §4
# Mus musculus [17] = experiment: Anticonvulsant activity in CF1 albino mouse assessed as protection against scMet-induced seizures at 100 mg/kg, ip; assay type: functional, organism-based; design: dose 100 mg/kg; procedure, shortened: as §2
# Mus musculus [18] = experiment: Neurotoxicity in CF1 albino mouse at 300 mg/kg, ip after 4 hrs; assay type: toxicity, organism-based; design: dose 300 mg/kg, route intraperitoneal; conditions: in vivo
# Procedure, shortened: (§6)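 Male CF no. 1 albino mice (18-25 g) received a single ip dose as a suspension in 0.5% methylcellulose. The read-out was the number of animals showing neurotoxicity (minimal motor impairment) over the number tested.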
# Mus musculus [19] = experiment: Teratogenic effect in SWV mouse assessed as live fetuses at 671 mg/kg, ip administered on morning of day 8 of gestation; assay type: toxicity, organism-based; design: dose 671 mg/kg, route intraperitoneal; conditions: in vivo; procedure, shortened: as §1
# Rattus norvegicus [20] = experiment: Anticonvulsant activity in albino Sprague-Dawley rat assessed as protection against scMet-induced seizures at 50 mg/kg, po after 1 hr; assay type: functional; procedure, shortened: as §4
# Rattus norvegicus [21] = experiment: Anticonvulsant activity in albino Sprague-Dawley rat assessed as protection against maximal electroshock-induced seizures at 50 mg/kg, po after 1 hr; assay type: functional
# Procedure, shortened: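 Adult male Sprague-Dawley albino rats (100-150 g) dosed orally with compound suspended in 0.5% methylcellulose (0.04 mL per 10 g). Maximal electroshock challenge at the stated time. Protection is scored in 25% steps as the fraction of animals protected, with neurotoxicity recorded in parallel.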
# Mus musculus [22] = experiment: Teratogenic effect in SWV mouse assessed as number of dead fetuses at 336 mg/kg, ip administered on morning of day 8 of gestation; assay type: toxicity, organism-based; design: dose 336 mg/kg, route intraperitoneal; conditions: in vivo; procedure, shortened: as §1
# Mus musculus [23] = experiment: Anticonvulsant activity in CF1 albino mouse assessed as protection against scMet-induced seizures at 30 mg/kg, ip after 4 hrs; assay type: functional, organism-based; design: dose 30 mg/kg; procedure, shortened: as §2
# Rattus norvegicus [24] = experiment: Anticonvulsant activity in albino Sprague-Dawley rat assessed as protection against pilocarpine-induced status epilepticus dosed ip after 30 mins of pilocarpine induction; assay type: functional; conditions: 0.5 h
# Procedure, shortened: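 Rat pilocarpine status epilepticus model. Compound is given 30 min after pilocarpine status induction, or after the first stage III seizure. Seizure severity is rated on the Racine scale and scored as protection or no protection. Doses of 50, 75 and 100 mg/kg were used, with 7, 6 and 7 rats respectively. ED50 was derived by probit analysis.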
# [25] = Neurotoxicity in ip dosed CF1 albino mouse assessed as minimal motor impairment; assay type: toxicity, organism-based; conditions: CF1, mouse, in vivo
# Procedure, shortened: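 Mice: male CF no. 1 albino (18-25 g), ip dosing in 0.5% methylcellulose. Minimal motor impairment was scored, with doses varied to give four points between no impairment and all animals impaired.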
# Mus musculus [26] = experiment: Neurotoxicity in CF1 albino mouse assessed as minimal motor impairment at 150 mg/kg, ip; assay type: toxicity, organism-based; design: dose 150 mg/kg, route intraperitoneal; conditions: in vivo; procedure, shortened: as §6
smiles,measurement,setting,value
CC1(C)C(C)(C)C1(F)C(N)=O,Activity,Mus musculus [1],90.2%
same,Activity,Mus musculus [2],78.2%
same,PI,Mus musculus [3],2
same,Activity,Mus musculus [4],Active
same,Activity,Mus musculus [5],inactive
same,ED50,Rattus norvegicus [6],6.4 mg/kg
same,Activity,Mus musculus [7],Toxic
same,Activity,Rattus norvegicus [8],50%
same,Activity,Mus musculus [9],0
same,Activity,Mus musculus [10],8
same,ED50,Mus musculus [11],59 mg/kg
same,Activity,Mus musculus [12],Non-toxic
same,Activity,Mus musculus [13],0
same,ED50,Mus musculus [14],57 mg/kg
same,ED50,Rattus norvegicus [15],30 mg/kg
same,Activity,Rattus norvegicus [16],75%
same,Activity,Mus musculus [17],Active
same,Activity,Mus musculus [18],Non-toxic
same,Activity,Mus musculus [19],21.8%
same,Activity,Rattus norvegicus [20],75%
same,Activity,Rattus norvegicus [21],inactive
same,Activity,Mus musculus [22],0
same,Activity,Mus musculus [23],Non-toxic
same,ED50,Rattus norvegicus [24],80 mg/kg
same,TD50,[25],120 mg/kg
same,Activity,Mus musculus [26],Toxic

# — ChEMBL document CHEMBL1153988 (J Med Chem, 2009)
